High-throughput results deposited in PubChem BioAssay by several laboratories.
Sampled rows, rich in hits. Any-hit rate of the full collection: about 7.2%.
PLAP act: PLAP enzyme activators, biochemical, luminescence, HTS; Alkaline phosphatase, placental type (Homo sapiens), P05187; purified PLAP enzyme, luminescent substrate read-out; hits give high values; activation fold at 20 µM; 1.2% of 96,000 active; AID 696, 2007; in the data active means activation fold above about 2
Target sequence (P05187 whole entry, looked up): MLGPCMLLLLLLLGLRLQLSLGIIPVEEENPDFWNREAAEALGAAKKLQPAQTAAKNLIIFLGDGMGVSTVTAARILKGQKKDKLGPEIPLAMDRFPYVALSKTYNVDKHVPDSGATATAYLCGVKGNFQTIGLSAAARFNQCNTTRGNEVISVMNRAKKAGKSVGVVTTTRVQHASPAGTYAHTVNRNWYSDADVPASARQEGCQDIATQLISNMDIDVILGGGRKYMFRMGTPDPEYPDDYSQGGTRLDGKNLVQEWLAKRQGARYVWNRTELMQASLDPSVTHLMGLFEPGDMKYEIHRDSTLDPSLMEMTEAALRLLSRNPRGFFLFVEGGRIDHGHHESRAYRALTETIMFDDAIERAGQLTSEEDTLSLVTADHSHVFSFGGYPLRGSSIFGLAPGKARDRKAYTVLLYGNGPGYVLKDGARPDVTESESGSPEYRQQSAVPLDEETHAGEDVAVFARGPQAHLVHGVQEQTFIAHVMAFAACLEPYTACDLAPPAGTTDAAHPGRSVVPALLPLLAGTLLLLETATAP
Ecoli WT expand: growth inhibitors of wild-type E. coli, primary screen, strain BW25113, expanded library, OD600. AID 710, 2007. 0.15% of 98,000 active. OD600 absorbance. growth inhibition, % at 100 µM;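 active means growth inhibition above about 50% at one test dose, limit read from the data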;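 further: growth measured after 20 h incubation at 37 °C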
PostGolgi ctrl: growth inhibition of yeast control strain, primary screen, counter-screen for post-Golgi transport modulator project; efflux-deficient yeast background strain, growth absorbance A615, 16 h; inhibition, % at 10 µM; 5% of 98,000 active
PostGolgi yeast: phenotypic screen on post-Golgi transport, primary screen; post-Golgi transport phenotypic cell assay; inhibition, % at 10 µM; 0.9% of 98,000 active;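 further: yeast cells grown in 1536-well plates; yeast grown about 18 h at 30C before absorbance read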
Ecoli tolC: growth inhibitors of E. coli tolC mutant, primary screen, strain BW25113 ΔtolC::kan, 384-well | growth inhibition, % at 10 µM (by protocol) | 2.2% of 65,000 active | OD615 | AID 573, 2007;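 active means growth inhibition at or above a cutoff equal to the mean over every tested compound plus 3 SD, cut at about 60% in these data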;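 further: growth measured after 20 h incubation at 37 °C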
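Test system: E. coli BW25113 ΔtolC::kan bacteria | Medium: Kanamycin-containing LB broth (50 µg/mL) | Dosing: One dose of 10 µM final | Times: 20 h incubation with compound, 37 °C | Detection: Optical density read at 615 nm | Read-out basis: Percent growth inhibition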
Hits are given with their value; i = inactive; nt = no result shown. Unless noted, no stated cut-off is given here; in the data, active means inhibition above about 30%; inactive means the rest.

SMILES | PLAP act | Ecoli WT expand | PostGolgi ctrl | PostGolgi yeast | Ecoli tolC
CC1CN(CCCCOc2ccc(C(C)C)cc2)CC(C)O1 (stereo not drawn) | i | i | 52.9 | 96.9 | nt
CC(=O)c1n[nH]nc1Nc1nc(C)cc(C)n1 | nt | nt | nt | nt | i
COc1cc2c(cc1OC)CN(CC(=O)Nc1ccc(C)cc1)CC2 | i | i | i | i | nt
CCC(C)C(NC(=O)C1CCC(C)CC1)C(=O)Nc1cc(OC)ccc1OC (stereo not drawn) | i | i | i | i | nt
O=C(c1ccccc1)c1ccccc1N/C=C/c1nnnn1-c1ccccc1 | i | i | 34.6 | i | nt
Oc1cnn(-c2ccccc2)c1 | i | i | 32.1 | i | i
O=C(Cn1cc(C(=O)c2cccs2)c2ccccc21)NC1CCCCC1 | i | i | i | i | nt
CCCCC(=O)Nc1cccc(NC(=O)c2ccccc2Br)c1 | i | i | i | i | nt
O=c1oc2ccccc2c(O)c1C=NCc1ccccn1 | 2.1 | i | i | i | i
O=C(Nc1ccc2c(c1)OCO2)C1CCN(S(=O)(=O)c2cccc3cccnc23)CC1 | i | i | i | i | i
COc1ccc(C)cc1S(=O)(=O)N1CCN(S(=O)(=O)c2cc(C)ccc2OC)C(C)C1 (stereo not drawn) | i | i | i | i | i
COc1cc2c(C(=O)O)c(C)n(CC(C)C)c2c2ccccc12 | i | i | 33 | i | nt
O=C(Nc1nnc(-c2ccccc2Cl)o1)c1cccnc1 | i | i | i | i | 70
O=C(Nc1ccc2c(c1)OCO2)c1ccc2nc[nH]c2c1 | 2 | i | i | i | nt
Cc1cc(NC(=O)CSc2ncn(-c3ccccc3)n2)no1 | i | i | 33.2 | i | i
CN(C)CC(C)(C)CNS(=O)(=O)c1cccc(Cl)c1Cl | i | i | i | i | nt
CCCOc1ccc2c3c(c(=O)oc2c1OCCC)CCCC3 | i | i | 55.8 | i | nt
CN(C)c1oc(-c2ccccc2Cl)nc1S(=O)(=O)c1ccccc1 | i | i | 32 | i | i
COc1cc(/C=N/N=C(/N)c2nonc2N)cc(Br)c1OCc1cccc(C)c1 | i | i | 32.8 | i | nt
Cc1ccc(-n2c(=O)[nH]cc(C(=O)Nc3ccc4c(c3)OCCO4)c2=O)cc1C | i | i | i | i | 67
CCC(=O)N1CCN(c2ccc(Cl)cc2NC(=O)c2ccc3c(c2)OCCO3)CC1 | i | i | 47 | i | i
CN(C)Cc1c(O)ccc2occ(C(=O)c3ccccc3)c12 | i | i | i | i | i
Cc1cccc2c(SCC(=O)NCC3CCCO3)nc(-c3ccc(F)cc3)nc12 (stereo not drawn) | i | i | i | i | nt
O=C(N/N=C1/C(=O)c2cccc3cccc1c23)c1ccc(Cl)cc1 | i | i | i | 37 | nt
COc1ccccc1-c1cc(C(=O)NC(C)c2ccccc2)no1 (stereo not drawn) | i | i | 61 | i | 72
SMILES | PLAP act | Ecoli WT expand | PostGolgi ctrl | PostGolgi yeast | Ecoli tolC
CCCCCn1c(CN2CCN(C(=O)c3ccco3)CC2)nc2c1c(=O)n(C)c(=O)n2C | nt | nt | nt | nt | i
Cc1oc(-c2ccc(Cl)cc2)nc1CN1CCC(C(=O)N2CCN(Cc3ccccc3)CC2)CC1 | i | i | 33 | i | i
N=c1n(Cc2ccccc2)c2ccccc2n1CC(O)COc1ccccc1 (stereo not drawn) | i | i | i | i | 62.7
COC(=O)C1=C(C)NC(C)=C(C(=O)OC)C1c1ccccc1OCc1c(C)no[n+]1[O-] | i | i | i | i | i
Cc1ccc2c(c1)[nH]c1c(N3CCN(Cc4ccc5c(c4)OCO5)CC3)ncnc12 | i | nt | nt | nt | i
COc1nc(NC23CC4CC(CC(C4)C2)C3)nc(OC)n1 | i | i | 34 | i | i
C=CCN1C(=O)C(C)(C)Nc2ccccc21 | i | i | i | i | i
O=C(CCc1ccc(S(=O)(=O)N2CCOCC2)cc1)Nc1cc(Cl)ccc1N1CCOCC1 | i | i | 33.9 | i | i
Cc1oc(-c2ccc(Cl)cc2)nc1CN1CCC(C(=O)N2CCc3ccccc3C2)CC1 | i | i | i | i | i
O=C(c1c(Cl)cccc1Cl)N1CCN(c2ccccn2)CC1 | i | i | i | i | i
CCNC(=O)N1c2ccc(OCC)cc2C(C)=CC1(C)C | i | i | i | i | i
CN(C)CCCNC(CC(=O)Nc1ccc(Cl)cc1)C(=O)O (stereo not drawn) | nt | nt | nt | nt | i
Cc1ccc(Cl)cc1NC1=C/C(=N\S(=O)(=O)c2cccs2)c2ccccc2C1=O | i | i | 66.4 | 49.8 | nt
COc1cc(CNCc2ccccn2)ccc1OCC(N)=O | i | i | i | i | nt
COc1ccc2cc3cc(C(=O)NCCN4CCN(c5ccccc5F)CC4)oc3nc2c1 | i | i | 81.0 | i | i
CCOc1ccc2nc(N3CCC(C(=O)N4CCN(c5ccccn5)CC4)CC3)sc2c1 | i | i | 42.7 | i | i
Cc1cc(C)c(NC(=O)CSc2nnc(SCC(=O)Nc3c(C)cc(C)cc3C)n2N)c(C)c1 | i | i | i | i | nt
CCc1cc2c(=O)c(-c3nc4ccccc4[nH]3)coc2c(CN2CCC(C)CC2)c1O | nt | nt | nt | nt | i
CCOC(=O)C1(C)NC(c2ccc(OC)cc2OC)C2C(=O)N(c3cccc(OC)c3)C(=O)C21 (stereo not drawn) | i | i | i | i | i
COc1ccc(-c2cc(C(=O)N/N=C/c3ccc4c(c3)OCO4)c3ccccc3n2)c(OC)c1 | i | i | 72 | 37 | nt
COc1cccc(C(=O)NCC(=O)n2nc(C)cc2C)c1 | i | i | i | i | i
CCOc1ccc(C(=O)Nc2ccccc2N2CCCC2)cc1 | i | i | i | i | nt
N#Cc1ccc(CSc2ncnc3c2cnn3Cc2ccccc2)cc1 | i | i | 39 | i | i
COC(=O)C1C(=O)c2c([nH]c(C(=O)OCC3CCCO3)c2C)CC1C (stereo not drawn) | i | i | i | i | i
Clc1cccc(Cl)c1CO/N=C/c1c(-c2ccccc2)nc2n1CCS2 | i | i | 30 | i | nt
SMILES | PLAP act | Ecoli WT expand | PostGolgi ctrl | PostGolgi yeast | Ecoli tolC
CCOc1ccc(C(=O)CN2CCN(S(=O)(=O)c3ccc(Cl)cc3)CC2)cc1 | i | i | 32.0 | i | i
CCOc1cc(/C=C2/C(=N)N3OC(C)=CC3=NC2=O)ccc1OCCOc1ccccc1 | i | i | i | i | nt
CCn1c2ccccc2c2cc(/C=N/NC(=O)c3cccc(C)c3)ccc21 | i | i | 34.1 | i | nt
N#C/C=C(/N)N1CCN(c2ccc(Cl)c(Cl)c2)CC1 | i | i | i | 32.4 | nt
CC1CCCCN1C(=O)CSc1nc(C2CC2)nc2c1cnn2-c1ccccc1 (stereo not drawn) | i | i | i | i | 67
O=C(c1ccc(F)cc1)N1CCN(c2ccc([N+](=O)[O-])c(N3CCCCC3)c2)CC1 | i | i | i | i | nt
CCn1c(NC(=O)Nc2cccc(C)c2C)cc2sccc21 | i | i | i | i | nt
C=CCn1c(SCC(=O)Nc2ccccc2)nc2scc(-c3cccs3)c2c1=O | i | i | i | i | nt
CC(=O)NNc1nc2ccccc2s1 | 2.1 | i | i | i | nt
